Compounds with a hit are over-represented: about 1.7% of the library has one in this group of screens.
HNF4A DNA FP = change in binding of human HNF4 alpha to DNA. P41235. HNF4a-FITC DNA binding, fluorescence polarization, 1 h. activity change, % at 10 µM. 360,000 tested, 0.3% active; in the data active means activity change above about 30%, passing the limit was not always enough
Target sequence (P41235 whole entry, looked up): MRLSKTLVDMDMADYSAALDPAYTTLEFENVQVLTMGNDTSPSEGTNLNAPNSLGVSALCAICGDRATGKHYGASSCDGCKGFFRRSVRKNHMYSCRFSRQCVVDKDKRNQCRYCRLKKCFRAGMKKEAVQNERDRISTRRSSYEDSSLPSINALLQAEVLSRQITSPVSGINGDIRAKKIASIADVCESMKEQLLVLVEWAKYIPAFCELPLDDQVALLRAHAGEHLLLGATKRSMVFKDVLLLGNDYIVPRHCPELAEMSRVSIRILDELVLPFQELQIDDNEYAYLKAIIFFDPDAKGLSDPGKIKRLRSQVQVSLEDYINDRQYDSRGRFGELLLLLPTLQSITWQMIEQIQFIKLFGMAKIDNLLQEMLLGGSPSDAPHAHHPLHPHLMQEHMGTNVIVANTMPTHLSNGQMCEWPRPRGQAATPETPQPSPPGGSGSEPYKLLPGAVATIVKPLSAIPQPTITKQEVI
TPT1 inhibitor = inhibitors of Candida albicans tRNA 2'-phosphotransferase TPT1. inhibition, % at 5 µM. 300,000 tested, 0.81% active. recombinant caTPT1, FP RNA substrate dephosphorylation;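 active means inhibition above the mean of all tested compounds plus 3 SD, set per screening campaign, cut at about 24% in these data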;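 further: plate controls were DMSO alone for no effect and ferristatin control at 100 nM for full effect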
IDE inh = cellular human IDE inhibition. P14735. HEK cells, FAbetaB cleavage, fluorescence polarization. inhibition, % at 5.59 µM. 320,000 tested, 0.41% active. AID 434962;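 active means percent inhibition above the average of all tested compounds plus 3 SD, set per screening campaign, cut at about 16% in these data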;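 further: IDE supplied by intact live HEK cells; FP after avidin binding of uncleaved biotin substrate so inhibition keeps polarization high; 0% = DMSO wells and 100% = 60 µM reference IDE inhibitor Ii1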
CSN inh = CSN deneddylation inhibition. Q92905. Purified CSN, SCF-Nedd8-OG deneddylation, fluorescence polarization. inhibition, % at 12.5 µM. 360,000 tested, 0.38% active;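 active means pattern-corrected inhibition above about 35%, with an unprinted fluorescence ratio check between 0.5 and 1.5, limit read from the data, passing the limit was not always enough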;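 further: 0% = enzyme with substrate and 100% = substrate without enzyme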
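Material: purified human Csn5 enzyme expressed in HEK293T cells / Medium: Tris buffer pH 7.5, NaCl, DTT, Tween-20, trehalose, ovalbumin / Compound dosing: 12.5 µM single point / Schedule: 90 min incubation of compound, enzyme and substrate at room temperature / Signal: fluorescence polarization of the substrate / Control set: no-enzyme wells high, enzyme-with-substrate wells low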
IDE act = boosts human insulin-degrading enzyme activity in HEK cells; FAbeta-B cleavage, fluorescence polarization; 0% vehicle, 100% cell-free pure enzyme wells; activation, % at 5.96 µM; 340,000 tested, 0.073% active; AID 493087;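 active means activation above the mean of all tested compounds plus 3 SD, set per screening campaign, cut at about 17% in these data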
Tb MetRS inh = blocks T. brucei methionyl-tRNA synthetase activity; purified T. brucei MetRS, ATP depletion, Kinase-Glo luminescence; inhibition, % at 11.9 µM; 360,000 tested, 0.4% active;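 active means inhibition above a per-plate cutoff of the control wells' mean inhibition plus 3 SD, cut at about 5.5% in these data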;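 further: 0% = DMSO wells median and 100% = median of wells with control inhibitor compound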
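System: purified T. brucei MetRS enzyme / Detection: Kinase-Glo luciferase luminescence reporting remaining unconsumed ATP / Medium: HEPES buffer with MgCl2, KCl, DTT, spermine, BSA, pyrophosphatase / Replication: singlicate, one well per compound / Evaluation: percent inhibition relative to median high and low control wells / Schedule: 2 h aminoacylation at 25 °C after 15 min preincubation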
caTPT1 confirm = confirmation of Candida albicans TPT1 inhibitors; shares compounds with TPT1 inhibitor; 2,400 tested, 74% active; AID 2149; inhibition, % at 5 µM; recombinant caTPT1, fluorescence polarization, RNase T1 coupled;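 active means inhibition above the primary screen limit, the mean inhibition of all tested compounds plus 3 SD, cut at about 25% in these data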
RNase T1 inh = RNase T1 inhibition in TPT1 counter-screen | shares compounds with TPT1 inhibitor | inhibition, % at 5 µM | 2,400 tested, 83% active | RNase T1 cleavage, fluorescence polarization, 1536-well;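 active means inhibition above the solvent-only control well mean plus 3 SD, limit set per screening run, cut at about 23% in these data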;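 further: plate controls were DMSO wells with enzyme for no effect and wells without RNase T1 for full effect; inhibitors block cleavage so intact labeled substrate keeps polarization high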
Target sequence (P00651 whole entry, looked up): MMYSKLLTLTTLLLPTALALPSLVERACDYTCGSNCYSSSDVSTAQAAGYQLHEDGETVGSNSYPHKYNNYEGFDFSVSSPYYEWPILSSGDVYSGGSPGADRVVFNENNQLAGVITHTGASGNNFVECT
* = called active by the depositor; nt = no result shown.

SMILES	HNF4A DNA FP	TPT1 inhibitor	IDE inh	CSN inh	IDE act	Tb MetRS inh	caTPT1 confirm	RNase T1 inh
Cc1cc(/C=C2\SC(=S)NC2=O)c(C)[nH]1	56.9*	130.7*	7.8	92.7	-3.1	-0.5	96.7*	108.5*
O=C1S/C(=C/c2ccc(N3CCOCC3)o2)C(=O)N1Cc1ccc(F)cc1	187.1	136.5*	8.8	132.0	-41.5	-0.9	163.0*	162.1*
COC(=O)c1ccc(-c2sc3nc(N4CCOCC4)c4c(c3c2N)CCCC4)o1	nt	57.7*	2.1	nt	nt	nt	56.9*	68.0*
Cc1ccc(C(=O)NC(=S)/C=C2\N(C)c3ccccc3C2(C)C)cc1	13.1	10.2	6.2	27.6	-2.5	-0.7	nt	nt
O=C(c1ccc(Cl)c(S(=O)(=O)N2CCCCC2)c1)N1CCCC(C(F)(F)F)C1 (stereo not given)	-0.7	nt	-0.5	-0.2	3.4	-0.3	nt	nt
CCOc1ccc(/C=C/C(=O)c2cc(Br)ccc(=O)c2O)cc1	-6.6	24.4*	-0.4	17.9	-4.2	-0.4	31.5*	41.3*
Cc1c2cc(O)c(=O)cc-2oc2cc(O)c(O)cc12	-83.6	-25.2	8.1	-74.7	-24.0	0.8	nt	nt
COc1ccc(/C=C2\CC/C(=C\c3ccc(OC)cc3OC)C2=O)c(OC)c1	123.6	147.6*	2.1	78.9	-7.9	-0.8	148.5*	137.5*
CC(C)(C)c1csc(NC(=O)c2cccs2)n1	-1.7	-0.5	2.3	2.6	-1.6	0.4	nt	nt
Cn1cccc1/C=C1\SC(=S)N(NC(=O)c2ccc(F)cc2)C1=O	90.9*	96.8*	12.8	54.0*	3.0	-2.5	111.0*	118.2*
Cc1cc(SCC#N)nc2ccccc12	3.2	2.0	1.3	3.8	6.4	-0.6	nt	nt
CC(C)(C)c1ccc(C(=O)NNc2cc(N3CCOCC3)nc(N3CCOCC3)n2)cc1	0.8	-1.2	-7.6	-1.4	5.4	-0.7	nt	nt
O=C(O)c1cccc2c1C(=O)c1cc([N+](=O)[O-])ccc1-2	-1.1	nt	nt	1.0	4.5	-0.4	nt	nt
CN(NS(=O)(=O)c1ccccc1)C(=O)c1ccccc1	-7.1	nt	nt	-0.4	2.5	-0.2	nt	nt
CN(C)c1ccc(/C=C/c2nc3ccccc3c(=O)[nH]2)cc1	67.4*	64.3*	12.8	5.3	-11.6	-0.1	73.8*	82.6*
Cc1ccc(C(=O)NCC(c2ccc(F)cc2)N2CCOCC2)s1 (stereo not given)	0.5	nt	-0.6	-2.6	-3.1	0.4	nt	nt
O=C(NN1C(=O)/C(=C/C=C/c2ccco2)SC1=S)c1ccccc1O	-21.8	70.9*	-3.5	74.2	-1.3	1.6	49.5*	49.5*
C=CCn1c(=O)/c(=C2/Sc3ccccc3N2CC)s/c1=C1/C(=O)NN=C1C	nt	43.8*	11.9	nt	nt	nt	48.2*	59.5*
COc1ccc(CNC(=O)CSCc2ccccc2Cl)cc1	-0.5	-0.9	-1.7	-3.0	1.2	-0.6	nt	nt
O=C(CN1CCNC(=O)C1)NCCc1ccc(Cl)cc1Cl	0.4	-2.3	9.6	2.2	-10.0	3.9	nt	nt
CCc1nccn1CCC(=O)NC1CCCc2c1cnn2-c1ccc(F)cc1F (stereo not given)	2.5	1.5	-3.5	-0.1	4.9	-0.3	nt	nt
COc1cc(/C=C2\C(=O)NN(c3ccccc3)C2=O)ccc1OCC(N)=O	nt	-3.5	3.1	nt	nt	nt	nt	nt
Cc1cc(C=C2C(=O)c3ccccc3C2=O)c(C)n1-c1cccc(C(=O)O)c1	1.5	30.6*	4.3	4.9	2.2	0.0	40.6*	51.2*
CCCn1c(O)c(/C=C2\C=NN=C2c2ccccc2)sc1=S	0.7	-1.1	1.3	-2.0	-0.4	-0.2	nt	nt
COc1ccc(C=C2NC(=S)NC2=O)cc1	1.6	nt	nt	3.9	0.5	-0.3	nt	nt
SMILES	HNF4A DNA FP	TPT1 inhibitor	IDE inh	CSN inh	IDE act	Tb MetRS inh	caTPT1 confirm	RNase T1 inh
COc1ccccc1/C=C/C=N/NC(=O)c1ccccn1	4.9	-0.5	-0.3	6.0	5.6	-0.6	nt	nt
COc1ccc(N(C(=O)c2ccncc2)S(=O)(=O)c2ccccc2)cc1	1.5	-4.9	1.9	1.0	-5.3	-0.2	nt	nt
COc1ccc(Cc2ccccc2C(=O)O)cc1	1.1	nt	nt	-2.4	3.3	-0.1	nt	nt
CCn1c(C)cc(/C=C2/SC(=S)NC2=O)c1C	6.1	98.5*	4.7	-9.8	3.2	0.0	105.3*	119.2*
CCC(Sc1nc2ccncc2[nH]1)C(=O)Nc1cc(Cl)ccc1C (stereo not given)	1.4	2.1	-2.1	5.5	0.9	-0.3	nt	nt
COc1cc(CC(=O)Nc2sccc2C(N)=O)cc(OC)c1OC	33.8*	76.0*	2.5	17.0	0.4	-0.9	17.7	24.5*
Cc1ccc2[nH]c(=O)c3cc(C(=O)NCCC(C)C)sc3c2c1	-1.3	nt	nt	-2.6	6.1	-1.0	nt	nt
COC(=O)Cn1c(CN2CCN(c3ccc(F)cc3)CC2)nc2c1c(=O)n(C)c(=O)n2C	0.9	89.8*	0.2	-3.5	-0.5	0.4	0.9	8.0
O=C1S/C(=C\c2ccc(N3CCOCC3)o2)C(=O)N1Cc1ccc(F)cc1	130.1	141.6*	6.8	115.3	-28.9	-0.5	168.3*	164.7*
CCN(CC)CCCN(C(=O)c1cccc(C)c1)c1nc(-c2ccc(OC)cc2)cs1	0.8	1.1	-2.6	0.7	-0.9	-0.5	nt	nt
C=CCN1C(=O)S/C(=C/c2ccc(Sc3nc4ccccc4[nH]3)o2)C1=O	116.5	-1.4	-0.1	1.9	2.9	0.2	nt	nt
O=c1cc(-c2cccs2)oc2ccc(Cl)cc12	1.4	-2.1	8.8	0.8	-12.6	0.0	nt	nt
COC(=O)c1ccnc(/C=N/O)c1	-0.3	49.6*	-1.9	3.6	6.1	-0.4	6.6	7.4
COc1cc(OC)c(C(=O)OCC(=O)NCCc2ccccc2)cc1OC	4.1	71.6*	-1.5	-11.2	-2.2	-0.3	0.9	5.7
Cc1ccc(C)c(CNc2ccc(S(=O)(=O)N3CCCCC3)cc2)c1	4.7	nt	-2.9	0.1	1.8	-0.1	nt	nt
O=C(/C=C/c1ccccc1)Nc1scc(-c2ccccc2)c1C(=O)O	2.8	nt	nt	-7.4	6.6	-0.3	nt	nt
CCCCN1C(=O)C2(NNc3ccccc3O2)c2ccccc21 (stereo not given)	68.9*	90.5*	15.6	7.1	-7.6	0.4	94.5*	102.1*
COCCCNC(=O)/C(C#N)=C1\N=C(NC(=O)c2cccs2)c2ccccc21	19.1	31.4*	-1.3	11.7	2.2	0.0	9.9	15.1
